Source: ChEMBL document CHEMBL4477183, “Antimicrobial Peptide from the Wild Bee Hylaeus signatus Venom and Its Analogues: Structure-Activity Study and Synergistic Effect with Antibiotics” (J Nat Prod, 2016)
Converted amounts (≈) assume the structure as drawn. The source made the active and inactive calls. The calls are words filed in the database; no cut-off is given here.

Experiments:
Pseudomonas aeruginosa [1] = assay: Induction of cell permeabilization in Pseudomonas aeruginosa assessed as propidium iodide uptake at 4 uM after 10 mins; format: functional, organism-based
Pseudomonas aeruginosa [2] = assay: Ratio of MIC for Pseudomonas aeruginosa to PC50 for induction of permeabilization in Pseudomonas aeruginosa; format: functional
How it was run: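 PC50: washed 10^8 cfu/mL cells in PBS pH 7 with PI 10 μg/mL, peptide 0.31–80 μM, 90 min at 37 °C dark, fluorescence 544/620 nm as % of 4 μM octenidine, interpolated from log-concentration curve.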

Pseudomonas aeruginosa [3] = assay: Antimicrobial activity against Pseudomonas aeruginosa clinical isolates assessed as FIC index in presence of tetracycline after 20 hrs by drop diffusion test; format: functional
Pseudomonas aeruginosa [4] = assay: Antimicrobial activity against Pseudomonas aeruginosa clinical isolates assessed as FIC index in presence of rifampicin after 20 hrs by drop diffusion test; format: functional
Bacillus subtilis = assay: Antimicrobial activity against Bacillus subtilis assessed as reduction in bacterial growth after 20 hrs by […]; format: functional
How it was run: (§1)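 Broth microdilution in LB (YPG for C. albicans) with 2-fold serial dilutions, final 0.1–100 μM. Mid-log cells grown 3–5 h at 37 °C were added at about 5 × 10^5 cfu/mL, then incubated 20 h at 37 °C with shaking. A540 was read every 15 min to build growth curves. Medium with cells served as growth control; at least three runs in duplicate.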

Staphylococcus aureus [5] = assay: Antimicrobial activity against Staphylococcus aureus 6271 assessed as reduction in bacterial growth after 20 hrs by broth microdilution assay; conditions: Staphylococcus aureus, 6271, 20 h
[6] = Hemolytic activity in human type RBC after 1 hr; format: ADME, cell-based, Erythrocyte; conditions: red blood cells (erythrocytes), read-out: LC50
How it was run: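 Peptides at 2.5–400 μM were incubated with a 4% suspension of human erythrocytes in physiological solution for 1 h at 37 °C, then centrifuged at 250g for 5 min; supernatant A540 was read. Saline-treated cells gave 0% lysis and 0.2% Triton X-100 gave 100%. LC50 is the concentration lysing 50% of cells; duplicates in at least two independent experiments.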

Staphylococcus aureus [7] = assay: Antimicrobial activity against Staphylococcus aureus clinical isolates assessed as FIC index in presence of amoxicillin after 20 hrs by drop diffusion test; format: functional
Pseudomonas aeruginosa [8] = assay: Antimicrobial activity against Pseudomonas aeruginosa clinical isolates assessed as reduction in bacterial growth after 20 hrs by […]; format: functional; how it was run: as §1
Micrococcus luteus = assay: Antimicrobial activity against Micrococcus luteus assessed as reduction in bacterial growth after 20 hrs by […]; format: functional; how it was run: as §1
Pseudomonas aeruginosa [9] = assay: Antimicrobial activity against Pseudomonas aeruginosa 5482 assessed as reduction in bacterial growth after 20 hrs […]; format: functional; conditions: Pseudomonas aeruginosa, 5482, 20 h; how it was run: as §1
Staphylococcus aureus [10] = assay: Antimicrobial activity against Staphylococcus aureus clinical isolates from Liberec regional hospital assessed as reduction in bacterial growth after 20 hrs by broth microdilution assay
[11] = tested on: Staphylococcus epidermidis; assay: Antimicrobial activity against Staphylococcus epidermidis assessed as reduction in bacterial growth after 20 hrs by broth microdilution assay
Escherichia coli = assay: Antimicrobial activity against Escherichia coli assessed as reduction in bacterial growth after 20 hrs by […]; format: functional; how it was run: as §1
Staphylococcus aureus [12] = assay: Antimicrobial activity against Staphylococcus aureus clinical isolates from university hospital in Motol assessed as reduction in bacterial growth after 20 hrs by drop diffusion test; format: functional
Candida albicans = assay: Antifungal activity against Candida albicans assessed as reduction in fungal growth after 20 hrs by […]; format: functional; how it was run: as §1
Pseudomonas aeruginosa [13] = assay: Bacteriostatic activity against Pseudomonas aeruginosa assessed as induction of bacteria killing at 80 uM after 3 hrs by time kill assay; format: functional, organism-based
How it was run: (§2)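 P. aeruginosa grown at 37 °C with shaking to mid-log phase, then diluted in fresh LB to about 5 × 10^5 cfu/mL. This inoculum was mixed 1:1 with LB containing the agent and shaken at 37 °C for 4 h. Samples were taken at 0–240 min, serially diluted in 0.9% NaCl and plated on LB agar overnight at 37 °C; viable counts are given as cfu/mL. LB-only growth control; means of four independent runs, SEM.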

Pseudomonas aeruginosa [14] = assay: Bacteriostatic activity against Pseudomonas aeruginosa assessed as induction of bacteria killing at 80 uM after 60 mins by time kill assay; format: functional, organism-based; how it was run: as §2
Pseudomonas aeruginosa [15] = assay: Induction of cell permeabilization in Pseudomonas aeruginosa assessed as propidium iodide uptake at 5 to 10 uM after 10 mins; format: functional, organism-based
How it was run: (§3)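 Mid-log P. aeruginosa was washed twice and resuspended in PBS (pH 7) at 10^8 cfu/mL with propidium iodide at 10 μg/mL. Peptide was added by 2-fold serial dilution in PBS (0.625–20 μM), with PBS as blank and octenidine dihydrochloride (4 μM final) as positive control. Plates were kept at 37 °C in the dark for 120 min, reading fluorescence (ex 544/em 620 nm) every minute. Means of at least three measurements.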

Pseudomonas aeruginosa [16] = assay: Bactericidal activity against Pseudomonas aeruginosa assessed as reduction in bacterial count at 24 uM after 60 mins by time kill assay; format: functional
How it was run: (§4)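 P. aeruginosa inoculum about 5 × 10^5 cfu/mL in LB mixed 1:1 with LB alone or LB containing test agent at final 8, 24, 80 or 20 μM. Incubation was at 37 °C with shaking for 4 h. Aliquots taken at 0–240 min were serially diluted in 0.9% NaCl and plated on LB agar overnight at 37 °C. Viable cfu/mL were counted; means of four independent measurements.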

Pseudomonas aeruginosa [17] = assay: Antimicrobial activity against Pseudomonas aeruginosa assessed as induction of cell integrity break down at 30 uM after 60 mins by TEM analysis; format: functional, organism-based
How it was run: (§5)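 P. aeruginosa at 10^8 cfu/mL was exposed to peptide at 30 or 150 μM for 60 min, with untreated cells as control. Cells were centrifuged, washed twice in 0.9% NaCl and adsorbed 5–10 min on Parlodion-carbon-coated copper grids. They were negatively stained 30–40 s with 0.25% phosphotungstic acid (pH 7.3) plus 0.01% BSA, air-dried and imaged by TEM.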

Pseudomonas aeruginosa [18] = assay: Induction of cell permeabilization in Pseudomonas aeruginosa assessed as propidium iodide uptake 10 to 100 mins; format: functional, organism-based; how it was run: as §3
Staphylococcus aureus [19] = assay: Antimicrobial activity against Staphylococcus aureus clinical isolates from Liberec regional hospital assessed as reduction in bacterial growth after 20 hrs by […]; format: functional; how it was run: as §1
Pseudomonas aeruginosa [20] = assay: Bactericidal activity against Pseudomonas aeruginosa assessed as induction of bacteria killing at 20 uM after 4 hrs by time kill assay; format: functional, organism-based; how it was run: as §2
Pseudomonas aeruginosa [21] = assay: Bactericidal activity against Pseudomonas aeruginosa assessed as reduction in bacterial count at 20 uM after 4 hrs by time kill assay; format: functional; how it was run: as §4
Pseudomonas aeruginosa [22] = assay: Antimicrobial activity against Pseudomonas aeruginosa assessed as cell damage at 150 uM after 60 mins by negative staining based TEM analysis; format: functional, organism-based; how it was run: as §5
Pseudomonas aeruginosa [23] = assay: Antimicrobial activity against Pseudomonas aeruginosa assessed as compact cell levels at 30 uM after 60 mins by negative staining based TEM analysis; format: functional; how it was run: as §5
Pseudomonas aeruginosa [24] = assay: Antimicrobial activity against Pseudomonas aeruginosa assessed as induction of inner bacterial content leakage at 30 uM after 60 mins by TEM analysis; format: functional, organism-based; how it was run: as §5
Pseudomonas aeruginosa [25] = assay: Antimicrobial activity against Pseudomonas aeruginosa assessed as disruption of cell envelope at 30 uM after 60 mins by negative staining based TEM analysis; format: functional, organism-based; how it was run: as §5
Pseudomonas aeruginosa [26] = assay: Antimicrobial activity against Pseudomonas aeruginosa assessed as flagella attachment level at 30 uM after 60 mins by negative staining based TEM analysis; format: functional, organism-based; how it was run: as §5
Pseudomonas aeruginosa [27] = assay: Bactericidal activity against Pseudomonas aeruginosa assessed as reduction in bacterial count at 8 uM after 60 mins by time kill assay; format: functional
How it was run: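 Time-kill: P. aeruginosa (final about 5 × 10^5 cfu/mL) in LB with peptide (8 μM) or medium control was incubated 4 h at 37 °C with shaking. Samples were taken at 0–240 min, serially diluted in 0.9% NaCl and plated on LB agar overnight at 37 °C. Viable counts are given as cfu/mL; means of four independent measurements.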

Pseudomonas aeruginosa [28] = assay: Antimicrobial activity against Pseudomonas aeruginosa assessed as cell envelope detachment at 150 uM after 60 mins by negative staining based TEM analysis; format: functional, organism-based; how it was run: as §5
Pseudomonas aeruginosa [29] = assay: Antimicrobial activity against Pseudomonas aeruginosa assessed as flagella detachment at 150 uM after 60 mins by negative staining based TEM analysis; format: functional, organism-based; how it was run: as §5
Pseudomonas aeruginosa [30] = assay: Antimicrobial activity against Pseudomonas aeruginosa assessed as detached cell envelope at 30 uM after 60 mins by negative staining based TEM analysis; format: functional, organism-based; how it was run: as §5

Molecule | fractional inhibitory concentration index (FICI) (Pseudomonas aeruginosa [3]) | fractional inhibitory concentration index (FICI) (Pseudomonas aeruginosa [4]) | MIC (Bacillus subtilis) | MIC (Staphylococcus aureus [5]) | HC50 at 1 h [6] | fractional inhibitory concentration index (FICI) (Staphylococcus aureus [7]) | MIC (Pseudomonas aeruginosa [8]) | MIC (Micrococcus luteus) | MIC (Pseudomonas aeruginosa [9]) | MIC (Staphylococcus aureus [10]) | MIC [11] | MIC (Escherichia coli) | MIC (Staphylococcus aureus [12]) | MIC (Candida albicans) | MIC (Staphylococcus aureus [19]) | also measured
CCCCCCCCN=c1ccn(CCCCCCCCCCn2ccc(=NCCCCCCCC)cc2)cc1 |  |  |  |  |  |  |  |  |  |  |  |  |  |  |  | Activity (Pseudomonas aeruginosa [1]): Active
H-GILSSLWKKLKKWIAK-NH2 | 0.42 | 0.29 | ≤ 7 µM | 2.5 µM | 57 µM | 0.58 | 24 µM | ≤ 3 µM | 13 µM | 1.8 µM | 1.6 µM | 2.5 µM | 2 µM | 13 µM |  | Ratio (Pseudomonas aeruginosa [2]): 19
CN(C)[C@@H]1C(O)=C(C(N)=O)C(=O)[C@@]2(O)C(O)=C3C(=O)c4c(O)cccc4[C@@](C)(O)[C@H]3C[C@@H]12 [TETRACYCLINE] |  |  |  | 0.9 µM (≈ 0.4 µg/mL) | > 200 µM |  | 70 µM (≈ 31.1 µg/mL) |  | 29 µM (≈ 12.9 µg/mL) | 1.1 µM (≈ 0.489 µg/mL) | > 100 µM | 2.7 µM (≈ 1.2 µg/mL) | 2 µM (≈ 0.889 µg/mL) |  |  | Activity (Pseudomonas aeruginosa [13]): Active; Activity (Pseudomonas aeruginosa [14]): inactive
H-GIWSSLLKKLKKIIAK-NH2 | 0.35 | 0.27 | ≤ 7 µM | 20 µM | 165 µM | 0.4 | 21 µM | ≤ 3 µM | 6.3 µM |  | 1.5 µM | 1.6 µM | 5.3 µM | 16 µM | 4.6 µM | Ratio (Pseudomonas aeruginosa [2]): 30; Activity (Pseudomonas aeruginosa [15]): Active; fold change (FC) (Pseudomonas aeruginosa [16]): 2; Activity (Pseudomonas aeruginosa [17]): Dose-dependent effect; Activity (Pseudomonas aeruginosa [18]): Dose-dependent effect
CO[C@H]1/C=C/O[C@@]2(C)Oc3c(C)c(O)c4c(O)c(c(/C=N/N5CCN(C)CC5)c(O)c4c3C2=O)NC(=O)/C(C)=C\C=C\[C@H](C)[C@H](O)[C@@H](C)[C@@H](O)[C@@H](C)[C@H](OC(C)=O)[C@@H]1C [RIFAMPIN] |  |  |  | < 0.1 µM |  |  | 19 µM (≈ 15.6 µg/mL) |  | 27 µM (≈ 22.2 µg/mL) | < 0.1 µM | < 0.1 µM | 10 µM (≈ 8.23 µg/mL) | < 0.1 µM |  |  | Activity (Pseudomonas aeruginosa [20]): Active; fold change (FC) (Pseudomonas aeruginosa [21]): 3
H-GIMSSLMKKLKKIIAK-NH2 | 0.65 | 0.43 | ≤ 7 µM | 32 µM | > 400 µM | 0.33 | 7.4 µM | ≤ 3 µM | 5 µM | 7.6 µM | 1.9 µM | 9 µM | 23 µM | 5.2 µM |  | Activity (Pseudomonas aeruginosa [22]): Active; Activity (Pseudomonas aeruginosa [23]): 60%; Activity (Pseudomonas aeruginosa [24]): Active; Activity (Pseudomonas aeruginosa [17]): Active; Activity (Pseudomonas aeruginosa [25]): Active; Activity (Pseudomonas aeruginosa [26]): Active; fold change (FC) (Pseudomonas aeruginosa [27]): 2; Activity (Pseudomonas aeruginosa [28]): Active; Activity (Pseudomonas aeruginosa [29]): Active; Activity (Pseudomonas aeruginosa [30]): Active; Activity (Pseudomonas aeruginosa [18]): Active
H-KILSSLLKKLKKIIAK-NH2 | 0.71 | 0.26 | ≤ 7 µM | 32 µM | 364 µM | 0.29 | 16 µM | ≤ 3 µM | 5 µM |  | 1.4 µM | 16 µM | 10 µM | 25 µM | 5.5 µM | 
H-GILSKLLKKLKKIIAK-NH2 | 0.65 | 0.34 | ≤ 7 µM | 23 µM | > 400 µM | 0.33 | 8.5 µM | ≤ 3 µM | 4.5 µM |  | 1.8 µM | 18 µM | 10 µM | 45 µM | 5.9 µM | 
